Results: ChEMBL document CHEMBL5329184, “Design, synthesis, electrochemistry and anti-trypanosomatid hit/lead identification of nitrofuranylazines” (RSC Med Chem, 2023)

Tests used:
THP-1 = test: cells; assay type: functional, cell-based; details: Homo sapiens, THP-1, 72 h
Leishmania major [1] = test: Antileishmanial activity against Leishmania major IR-173 promastigotes assessed as inhibition of parasite growth incubated for 48 hrs by resazurin staining based analysis; assay type: functional, organism-based; details: IR-173, 48 h
How it was run: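 Logarithmic-phase promastigotes (1.25 × 10^6 cells per mL) grown in supplemented M199 with 10% FBS, pH 7.3–7.4, 26 °C. […] 48 h at 26 °C, then resazurin 24 h in the dark. Absorbance 570 minus 600 nm. IC50 by non-linear regression, mean ± SD of three biological replicates.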

Leishmania donovani [2] = test: Antileishmanial activity against Leishmania donovani MHOM/IN/95/9515 promastigotes assessed as inhibition of parasite growth incubated for 48 hrs by resazurin staining based analysis; assay type: functional, organism-based; details: MHOM/IN/95/9515, 48 h
Trypanosoma cruzi [3] = test: Antitrypanosomal activity against Trypanosoma cruzi epimastigotes assessed as parasite growth inhibition incubated for 48 hrs by resazurin staining based analysis; assay type: functional, organism-based
[4] = Selectivity index, ratio of IC50 for cytotoxicity against African green monkey Vero cells assessed as inhibition of cell growth to IC50 for antitrypanosomal activity against Trypanosoma cruzi epimastigotes assessed as parasite growth inhibition; assay type: toxicity, cell-based; details: read-out: Ratio IC50
[5] = Selectivity index, ratio of IC50 for cytotoxicity against African green monkey Vero cells assessed as inhibition of cell growth to IC50 for antitrypanosomal activity against Trypanosoma cruzi trypomastigotes assessed as parasite growth inhibition; assay type: toxicity, cell-based; details: read-out: Ratio IC50
[6] = Selectivity index, ratio of IC50 for cytotoxicity against human THP-1 cells assessed as inhibition of cell growth to IC50 for antitrypanosomal activity against Trypanosoma cruzi trypomastigotes assessed as parasite growth inhibition; assay type: functional
Trypanosoma cruzi [7] = test: Selectivity index, ratio of IC50 for antitrypanosomal activity against Trypanosoma cruzi epimastigote assessed as parasite growth inhibition to IC50 for antitrypanosomal activity against Trypanosoma cruzi trypomastigotes assessed as parasite growth inhibition; assay type: functional
in vitro [8] = details: monkey, Vero cells
in vitro [9] = details: monkey, Vero cells; remark: listed apart in the source
Leishmania major [10] = test: Antileishmanial activity against Leishmania major IR-173 amastigote assessed as inhibition of parasite growth incubated for 72 hrs by resazurin staining based analysis; details: IR-173, 72 h
Leishmania donovani [11] = test: Antileishmanial activity against Leishmania donovani MHOM/IN/95/9515 amastigote assessed as inhibition of parasite growth incubated for 72 hrs by resazurin staining based analysis; details: MHOM/IN/95/9515, 72 h
Trypanosoma cruzi [12] = test: Antitrypanosomal activity against bloodstream Trypanosoma cruzi trypomastigotes infected in African green monkey Vero cells assessed as parasite growth inhibition incubated for 48 hrs by resazurin assay
Leishmania donovani [13] = test: Selectivity index, ratio of IC50 for antileishmanial activity against Leishmania donovani MHOM/IN/95/9515 promastigotes assessed as inhibition of parasite growth to IC50 for antileishmanial activity against Leishmania donovani MHOM/IN/95/9515 amastigote assessed as inhibition of parasite growth; assay type: functional
in vitro [14] = details: monkey, Vero cells; remark: listed apart in the source
Leishmania major [15] = test: Selectivity index, ratio of IC50 for antileishmanial activity against Leishmania major IR-173 promastigotes assessed as inhibition of parasite growth to IC50 for antileishmanial activity against Leishmania major IR-173 amastigote assessed as inhibition of parasite growth; assay type: functional
in vitro [16] = details: monkey, Vero cells; remark: listed apart in the source
[17] = Selectivity index, ratio of IC50 for cytotoxicity against human THP-1 cells assessed as inhibition of cell growth to IC50 for antileishmanial activity against Leishmania donovani MHOM/IN/95/9515 amastigote assessed as inhibition of parasite growth; assay type: functional

## O=[N+]([O-])c1ccc(/C=N/N=C/c2ccccc2)o1
THP-1
  IC50: > 100 µM
Leishmania major [1]
  IC50: 1.19 µM
Leishmania donovani [2]
  IC50: 1.45 µM
Trypanosoma cruzi [3]
  IC50: 7.66 µM
[4]
  selectivity ratio: 2
[5]
  selectivity ratio: 7
[6]
  Ratio IC50: 42
Trypanosoma cruzi [7]
  Ratio IC50: 3.32
In vitro [8]
  selectivity ratio: 14
In vitro [9]
  selectivity ratio: 11
Leishmania major [10]
  IC50: > 10 µM
Leishmania donovani [11]
  IC50: > 10 µM
Trypanosoma cruzi [12]
  IC50: 2.31 µM

## O=C(Cn1ccnc1[N+](=O)[O-])NCc1ccccc1 [BENZNIDAZOLE]
THP-1
  IC50: > 100 µM
[5]
  selectivity ratio: 21
[6]
  Ratio IC50: 21
Trypanosoma cruzi [12]
  IC50: 4.79 µM

## NC(=O)N/N=C/c1ccc([N+](=O)[O-])o1 [NITROFURAZONE]
THP-1
  IC50: > 100 µM
Leishmania major [1]
  IC50: 1.85 µM
Leishmania donovani [2]
  IC50: 1.85 µM
Leishmania donovani [13]
  Ratio IC50: 1.09
Trypanosoma cruzi [3]
  IC50: 7.83 µM
[4]
  selectivity ratio: 13
[5]
  selectivity ratio: 45
[6]
  Ratio IC50: 45
Trypanosoma cruzi [7]
  Ratio IC50: 3.5
In vitro [8]
  selectivity ratio: 54
In vitro [9]
  selectivity ratio: 54
In vitro [14]
  selectivity ratio: 59
Leishmania major [10]
  IC50: > 10 µM
Leishmania donovani [11]
  IC50: 1.69 µM
Trypanosoma cruzi [12]
  IC50: 2.23 µM

## O=[N+]([O-])c1ccc(/C=N/N=C/c2ccc(F)cc2)s1
THP-1
  IC50: > 100 µM
Leishmania major [1]
  IC50: 3.79 µM
Leishmania donovani [2]
  IC50: 2 µM
Trypanosoma cruzi [3]
  IC50: > 10 µM
[5]
  selectivity ratio: 15
[6]
  Ratio IC50: 15
In vitro [8]
  selectivity ratio: 26
In vitro [9]
  selectivity ratio: 50
Leishmania major [10]
  IC50: > 10 µM
Leishmania donovani [11]
  IC50: > 10 µM
Trypanosoma cruzi [12]
  IC50: 6.56 µM

## O=[N+]([O-])c1ccc(/C=N/N=C/c2ccc(F)cc2)o1
THP-1
  IC50: 63.4 µM
Leishmania major [1]
  IC50: 0.73 µM
Leishmania major [15]
  Ratio IC50: 0.2
Leishmania donovani [2]
  IC50: 1.18 µM
Trypanosoma cruzi [3]
  IC50: 3.56 µM
[4]
  selectivity ratio: 13
[5]
  selectivity ratio: 24
[6]
  Ratio IC50: 51
Trypanosoma cruzi [7]
  Ratio IC50: 1.83
In vitro [8]
  selectivity ratio: 65
In vitro [16]
  selectivity ratio: 13
In vitro [9]
  selectivity ratio: 40
Leishmania major [10]
  IC50: 3.69 µM
Leishmania donovani [11]
  IC50: > 10 µM
Trypanosoma cruzi [12]
  IC50: 1.95 µM

## O=Cc1ccc([N+](=O)[O-])s1
THP-1
  IC50: 26.7 µM
Leishmania major [1]
  IC50: 3.75 µM
Leishmania donovani [2]
  IC50: 5.07 µM
Trypanosoma cruzi [3]
  IC50: > 10 µM
[5]
  selectivity ratio: 8
[6]
  Ratio IC50: 16
In vitro [8]
  selectivity ratio: 3
In vitro [9]
  selectivity ratio: 2
Leishmania major [10]
  IC50: > 10 µM
Leishmania donovani [11]
  IC50: > 10 µM
Trypanosoma cruzi [12]
  IC50: 1.62 µM

## O=[N+]([O-])c1ccc(/C=N/N=C/c2ccc(OCc3ccccc3)cc2)o1
THP-1
  IC50: > 100 µM
Leishmania major [1]
  IC50: 0.45 µM
Leishmania donovani [2]
  IC50: 1.61 µM
[17]
  Ratio IC50: 400
Leishmania donovani [13]
  Ratio IC50: 6.44
Trypanosoma cruzi [3]
  IC50: 95.2 µM
[4]
  selectivity ratio: 1
In vitro [8]
  selectivity ratio: 222
In vitro [9]
  selectivity ratio: 62
In vitro [14]
  selectivity ratio: 400
Leishmania major [10]
  IC50: > 10 µM
Leishmania donovani [11]
  IC50: 0.25 µM
Trypanosoma cruzi [12]
  IC50: > 10 µM

## O=C1OCCN1/N=C/c1ccc([N+](=O)[O-])o1 [FURAZOLIDONE]
Leishmania major [1]
  IC50: 0.34 µM
Leishmania donovani [2]
  IC50: 0.28 µM
Leishmania major [10]
  IC50: 5.61 µM
Leishmania donovani [11]
  IC50: 2.7 µM

## O=[N+]([O-])c1ccc(/C=N/N=C/c2ccc(OCc3ccccc3)cc2)s1
THP-1
  IC50: > 100 µM
Leishmania major [1]
  IC50: 4.39 µM
In vitro [8]
  selectivity ratio: 23
Leishmania major [10]
  IC50: > 10 µM

## C(=N\N=C\c1ccco1)/c1ccc(OCc2ccccc2)cc1
Leishmania major [1]
  IC50: > 10 µM
Leishmania donovani [2]
  IC50: > 10 µM
Trypanosoma cruzi [3]
  IC50: > 10 µM
Leishmania major [10]
  IC50: > 10 µM
Leishmania donovani [11]
  IC50: > 10 µM
Trypanosoma cruzi [12]
  IC50: > 10 µM

## O=[N+]([O-])c1ccc(/C=N/N=C/c2ccco2)cc1
Leishmania major [1]
  IC50: > 10 µM
Leishmania donovani [2]
  IC50: > 10 µM
Trypanosoma cruzi [3]
  IC50: > 10 µM
Leishmania major [10]
  IC50: > 10 µM
Leishmania donovani [11]
  IC50: > 10 µM
Trypanosoma cruzi [12]
  IC50: > 10 µM

## O=[N+]([O-])c1ccc(/C=N/N=C/c2ccccc2)s1
THP-1
  IC50: > 100 µM
Leishmania major [1]
  IC50: 1.43 µM
Leishmania donovani [2]
  IC50: 0.93 µM
[17]
  Ratio IC50: 14
Leishmania donovani [13]
  Ratio IC50: 0.13
Trypanosoma cruzi [3]
  IC50: 9.21 µM
[4]
  selectivity ratio: 5
[5]
  selectivity ratio: 17
[6]
  Ratio IC50: 40
Trypanosoma cruzi [7]
  Ratio IC50: 3.68
In vitro [8]
  selectivity ratio: 29
In vitro [9]
  selectivity ratio: 45
In vitro [14]
  selectivity ratio: 6
Leishmania major [10]
  IC50: > 10 µM
Leishmania donovani [11]
  IC50: 7.26 µM
Trypanosoma cruzi [12]
  IC50: 2.5 µM

## Cc1ccc(/C=N/N=C/c2ccc([N+](=O)[O-])o2)cc1
THP-1
  IC50: > 100 µM
Leishmania major [1]
  IC50: 0.42 µM
Leishmania donovani [2]
  IC50: 0.76 µM
Trypanosoma cruzi [3]
  IC50: 3.69 µM
[4]
  selectivity ratio: 27
[5]
  selectivity ratio: 25
[6]
  Ratio IC50: 25
Trypanosoma cruzi [7]
  Ratio IC50: 0.91
In vitro [8]
  selectivity ratio: 238
In vitro [9]
  selectivity ratio: 132
Leishmania major [10]
  IC50: > 10 µM
Leishmania donovani [11]
  IC50: > 10 µM
Trypanosoma cruzi [12]
  IC50: 4.04 µM

## O=[N+]([O-])c1ccc(/C=N/N=C/c2ccc(O)cc2)s1
THP-1
  IC50: 22.9 µM
Leishmania major [1]
  IC50: 2.22 µM
Leishmania donovani [2]
  IC50: 1.66 µM
[17]
  Ratio IC50: 67
Leishmania donovani [13]
  Ratio IC50: 4.88
Trypanosoma cruzi [3]
  IC50: > 10 µM
[5]
  selectivity ratio: 11
[6]
  Ratio IC50: 8
In vitro [8]
  selectivity ratio: 15
In vitro [9]
  selectivity ratio: 20
In vitro [14]
  selectivity ratio: 97
Leishmania major [10]
  IC50: > 10 µM
Leishmania donovani [11]
  IC50: 0.34 µM
Trypanosoma cruzi [12]
  IC50: 3.04 µM

## COc1ccc(/C=N/N=C/c2ccc([N+](=O)[O-])o2)cc1
THP-1
  IC50: > 100 µM
Leishmania major [1]
  IC50: 0.89 µM
Leishmania donovani [2]
  IC50: 1.16 µM
[17]
  Ratio IC50: 44
Leishmania donovani [13]
  Ratio IC50: 0.51
Trypanosoma cruzi [3]
  IC50: 4.92 µM
[4]
  selectivity ratio: 10
[5]
  selectivity ratio: 8
[6]
  Ratio IC50: 16
Trypanosoma cruzi [7]
  Ratio IC50: 0.8
In vitro [8]
  selectivity ratio: 57
In vitro [9]
  selectivity ratio: 44
In vitro [14]
  selectivity ratio: 22
Leishmania major [10]
  IC50: > 10 µM
Leishmania donovani [11]
  IC50: 2.28 µM
Trypanosoma cruzi [12]
  IC50: 6.14 µM

## O=[N+]([O-])c1ccc(/C=N/N=C/c2ccc(O)cc2)o1
THP-1
  IC50: 46.2 µM
Leishmania major [1]
  IC50: 0.64 µM
Leishmania donovani [2]
  IC50: 1.02 µM
[17]
  Ratio IC50: 17
Leishmania donovani [13]
  Ratio IC50: 0.38
Trypanosoma cruzi [3]
  IC50: 7.3 µM
[4]
  selectivity ratio: 3
[5]
  selectivity ratio: 11
[6]
  Ratio IC50: 27
Trypanosoma cruzi [7]
  Ratio IC50: 4.2
In vitro [8]
  selectivity ratio: 29
In vitro [9]
  selectivity ratio: 18
In vitro [14]
  selectivity ratio: 7
Leishmania major [10]
  IC50: > 10 µM
Leishmania donovani [11]
  IC50: 2.7 µM
Trypanosoma cruzi [12]
  IC50: 1.74 µM
